Laboratory results: ChEMBL document CHEMBL4689842, “EUbOPEN Chemogenomics Library wave 1” (2021)
Several values for one entry are separate records, joined by “and”; a condition that tells them apart may be missing. Equal entries are not always repeated.

Tested on: HEK-293T
Test: Multiplex assay against HEK293T;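 on Population Tubulin-Different-Phenotype (%): share of the cells with healthy nuclei that show this phenotype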
Format: toxicity, cell-based
Settings: human
Summary of the method: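 Live cells were stained at seeding with Hoechst33342, BioTracker Green Microtubule Cytoskeleton Dye, MitoTracker Red and Annexin V Alexa Fluor 680. Following compound addition, they were imaged on a CQ1 microscope at 37°C and 5% CO2 and gated by CellPathfinder machine learning into Hoechst high-intensity objects or normal cells, with normal cells split into healthy, pyknosed or fragmented nuclei and pyknosed cells into mitotic or apoptotic. Tubulin, mitochondrial-mass and membrane-permeability phenotypes are per cents of healthy-nucleus cells.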

[1] = 12 h, 1 µM, compound concentration 1 uM, replicate 1
[2] = 12 h, 1 µM, compound concentration 1 uM, replicate 2
[3] = 12 h, 10 µM, compound concentration 10 uM, replicate 1
[4] = 12 h, 10 µM, compound concentration 10 uM, replicate 2
[5] = 24 h, 1 µM, compound concentration 1 uM, replicate 1
[6] = 24 h, 1 µM, compound concentration 1 uM, replicate 2
[7] = 24 h, 10 µM, compound concentration 10 uM, replicate 1
[8] = 24 h, 10 µM, compound concentration 10 uM, replicate 2
[9] = 48 h, 1 µM, compound concentration 1 uM, replicate 1
[10] = 48 h, 1 µM, compound concentration 1 uM, replicate 2
[11] = 48 h, 10 µM, compound concentration 10 uM, replicate 1
[12] = 48 h, 10 µM, compound concentration 10 uM, replicate 2

CC1=C(C(=O)Nc2cc3cn[nH]c3cc2F)C(c2ccc(C(F)(F)F)cc2)CC(=O)N1 (stereo unspecified)
Population Apoptotic (%) [1]: 47%
Population Fragmented Nuclei (%) [1]: 13%
Population Healthy Nuclei (%) [1]: 43%
Population Hoechst High Intensity Objects (%) [1]: 7%
Population Membrane Permeable-Phenotype (%) [1]: 3%
Population Mitochondria Different-Phenotype (%) [1]: 63%
Population Mitotic Cells (%) [1]: 52%
Population Normal (%) [1]: 92%
Population Pyknosed Nuclei (%) [1]: 42%
Population Tubulin-Different-Phenotype (%) [1]: 29%
Total Cell Count [1]: 402
Population Apoptotic (%) [2]: 6%
Population Fragmented Nuclei (%) [2]: 12%
Population Healthy Nuclei (%) [2]: 46%
Population Hoechst High Intensity Objects (%) [2]: 2%
Population Membrane Permeable-Phenotype (%) [2]: 12%
Population Mitochondria Different-Phenotype (%) [2]: 12%
Population Mitotic Cells (%) [2]: 93%
Population Normal (%) [2]: 97%
Population Pyknosed Nuclei (%) [2]: 40%
Population Tubulin-Different-Phenotype (%) [2]: 14%
Total Cell Count [2]: 235
Population Apoptotic (%) [3]: 38%
Population Fragmented Nuclei (%) [3]: 12%
Population Healthy Nuclei (%) [3]: 41%
Population Hoechst High Intensity Objects (%) [3]: 10%
Population Membrane Permeable-Phenotype (%) [3]: 5%
Population Mitochondria Different-Phenotype (%) [3]: 64%
Population Mitotic Cells (%) [3]: 61%
Population Normal (%) [3]: 89%
Population Pyknosed Nuclei (%) [3]: 45%
Population Tubulin-Different-Phenotype (%) [3]: 36%
Total Cell Count [3]: 236
Population Apoptotic (%) [4]: 16%
Population Fragmented Nuclei (%) [4]: 10%
Population Healthy Nuclei (%) [4]: 37%
Population Hoechst High Intensity Objects (%) [4]: 5%
Population Membrane Permeable-Phenotype (%) [4]: 11%
Population Mitochondria Different-Phenotype (%) [4]: 24%
Population Mitotic Cells (%) [4]: 83%
Population Normal (%) [4]: 95%
Population Pyknosed Nuclei (%) [4]: 52%
Population Tubulin-Different-Phenotype (%) [4]: 34%
Total Cell Count [4]: 240
Population Apoptotic (%) [5]: 41%
Population Fragmented Nuclei (%) [5]: 11%
Population Healthy Nuclei (%) [5]: 41%
Population Hoechst High Intensity Objects (%) [5]: 12%
Population Membrane Permeable-Phenotype (%) [5]: 3%
Population Mitochondria Different-Phenotype (%) [5]: 46%
Population Mitotic Cells (%) [5]: 58%
Population Normal (%) [5]: 87%
Population Pyknosed Nuclei (%) [5]: 47%
Population Tubulin-Different-Phenotype (%) [5]: 29%
Total Cell Count [5]: 443
Population Apoptotic (%) [6]: 12%
Population Healthy Nuclei (%) [6]: 63%
Population Hoechst High Intensity Objects (%) [6]: 1%
Population Membrane Permeable-Phenotype (%) [6]: 14%
Population Mitochondria Different-Phenotype (%) [6]: 8%
Population Mitotic Cells (%) [6]: 87%
Population Normal (%) [6]: 98%
Population Pyknosed Nuclei (%) [6]: 25%
Population Tubulin-Different-Phenotype (%) [6]: 17%
Total Cell Count [6]: 274
Population Apoptotic (%) [7]: 42%
Population Fragmented Nuclei (%) [7]: 15%
Population Healthy Nuclei (%) [7]: 41%
Population Hoechst High Intensity Objects (%) [7]: 10%
Population Membrane Permeable-Phenotype (%) [7]: 6%
Population Mitochondria Different-Phenotype (%) [7]: 61%
Population Mitotic Cells (%) [7]: 57%
Population Normal (%) [7]: 89%
Population Pyknosed Nuclei (%) [7]: 42%
Population Tubulin-Different-Phenotype (%) [7]: 41%
Total Cell Count [7]: 229
Population Apoptotic (%) [8]: 26%
Population Fragmented Nuclei (%) [8]: 11%
Population Healthy Nuclei (%) [8]: 61%
Population Hoechst High Intensity Objects (%) [8]: 2%
Population Membrane Permeable-Phenotype (%) [8]: 12%
Population Mitochondria Different-Phenotype (%) [8]: 26%
Population Mitotic Cells (%) [8]: 73%
Population Normal (%) [8]: 97%
Population Pyknosed Nuclei (%) [8]: 26%
Population Tubulin-Different-Phenotype (%) [8]: 47%
Total Cell Count [8]: 258
Population Apoptotic (%) [9]: 29%
Population Fragmented Nuclei (%) [9]: 18%
Population Healthy Nuclei (%) [9]: 47%
Population Hoechst High Intensity Objects (%) [9]: 10%
Population Membrane Permeable-Phenotype (%) [9]: 6%
Population Mitochondria Different-Phenotype (%) [9]: 23%
Population Mitotic Cells (%) [9]: 70%
Population Normal (%) [9]: 89%
Population Pyknosed Nuclei (%) [9]: 34%
Population Tubulin-Different-Phenotype (%) [9]: 22%
Total Cell Count [9]: 530
Population Apoptotic (%) [10]: 5%
Population Fragmented Nuclei (%) [10]: 10%
Population Healthy Nuclei (%) [10]: 77%
Population Hoechst High Intensity Objects (%) [10]: 2%
Population Membrane Permeable-Phenotype (%) [10]: 8%
Population Mitochondria Different-Phenotype (%) [10]: 3%
Population Mitotic Cells (%) [10]: 94%
Population Normal (%) [10]: 97%
Population Pyknosed Nuclei (%) [10]: 11%
Population Tubulin-Different-Phenotype (%) [10]: 15%
Total Cell Count [10]: 488
Population Apoptotic (%) [11]: 49%
Population Fragmented Nuclei (%) [11]: 16%
Population Healthy Nuclei (%) [11]: 49%
Population Hoechst High Intensity Objects (%) [11]: 14%
Population Membrane Permeable-Phenotype (%) [11]: 7%
Population Mitochondria Different-Phenotype (%) [11]: 29%
Population Mitotic Cells (%) [11]: 50%
Population Normal (%) [11]: 85%
Population Pyknosed Nuclei (%) [11]: 33%
Population Tubulin-Different-Phenotype (%) [11]: 34%
Total Cell Count [11]: 261
Population Apoptotic (%) [12]: 65%
Population Healthy Nuclei (%) [12]: 75%
Population Hoechst High Intensity Objects (%) [12]: 2%
Population Membrane Permeable-Phenotype (%) [12]: 6%
Population Mitochondria Different-Phenotype (%) [12]: 19%
Population Mitotic Cells (%) [12]: 34%
Population Normal (%) [12]: 97%
Population Pyknosed Nuclei (%) [12]: 8%
Population Tubulin-Different-Phenotype (%) [12]: 36%
Total Cell Count [12]: 334

CN1CCN(Cc2cc(NC(=O)c3ccc4c(c3)CN(c3ccccc3)CC4)cc(C(F)(F)F)c2)CC1
Population Apoptotic (%) [1]: 37% and 18%
Population Fragmented Nuclei (%) [1]: 18% and 16%
Population Healthy Nuclei (%) [1]: 48% and 58%
Population Hoechst High Intensity Objects (%) [1]: 35% and 18%
Population Membrane Permeable-Phenotype (%) [1]: 16% and 8%
Population Mitotic Cells (%) [1]: 62% and 81%
Population Normal (%) [1]: 64% and 81%
Population Pyknosed Nuclei (%) [1]: 32% and 24%
Total Cell Count [1]: 601 and 582
Population Apoptotic (%) [2]: 20% and 14%
Population Fragmented Nuclei (%) [2]: 4% and 5%
Population Healthy Nuclei (%) [2]: 80% and 87%
Population Mitochondria Different-Phenotype (%) [2]: 36% and 15%
Population Mitotic Cells (%) [2]: 79% and 85%
Population Normal (%) [2]: 89% and 97%
Population Pyknosed Nuclei (%) [2]: 15% and 6%
Total Cell Count [2]: 1350 and 1353
Population Apoptotic (%) [5]: 45% and 17%
Population Fragmented Nuclei (%) [5]: 18% and 14%
Population Healthy Nuclei (%) [5]: 63% and 71%
Population Mitochondria Different-Phenotype (%) [5]: 35% and 12%
Population Mitotic Cells (%) [5]: 54% and 82%
Population Normal (%) [5]: 70% and 90%
Population Pyknosed Nuclei (%) [5]: 18% and 14%
Total Cell Count [5]: 559 and 631
Population Apoptotic (%) [6]: 11%
Population Fragmented Nuclei (%) [6]: 13% and 16%
Population Healthy Nuclei (%) [6]: 78% and 81%
Population Mitotic Cells (%) [6]: 88%
Population Normal (%) [6]: 89% and 96%
Total Cell Count [6]: 1856 and 2285
